Source: ChEMBL document CHEMBL1129626, “Cyclic HIV protease inhibitors: synthesis, conformational analysis, P2/P2' structure-activity relationship, and molecular recognition of cyclic ureas” (J Med Chem, 1996)

Assays:
[1] = test system: Human immunodeficiency virus 1; experiment: Inhibition of viral infection in HIV-1 (RF)-infected MT-2 cells with an oligonucleotide-based sandwich hybridization assay.; format: functional, MT2; settings: Human immunodeficiency virus 1, MT2
How it was run: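 Uninfected MT-2 cells were preincubated for 30 min with serial dilutions of compound, then infected with HIV-1 RF and cultured for 3 days at 37 °C, 5% CO2. Lysates were assayed for viral RNA by microtiter oligonucleotide sandwich hybridization.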

[2] = Bioavailability as maximal plasma concentration in rats; format: ADME, organism-based; settings: rat
How it was run: (§1)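 Rats (n = 4/group) were given an oral dose of 10 mg/kg in a propylene glycol / poly(ethylene glycol) 400 / water formulation. Cmax is the observed peak plasma concentration after the oral dose. F% is AUC(po)/AUC, with AUC taken from time zero to infinity and normalized for dose.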

[3] = target: Human immunodeficiency virus type 1 protease (Human immunodeficiency virus 1, UniProt Q72874); experiment: Inhibitory activity against HIV-1 protease
How it was run: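 HIV-1 protease Ki from cleavage of a fluorescent peptide substrate, products resolved by HPLC. Inhibitor was tested at four concentrations spanning 0.1–10 000 nM, the range chosen per inhibitor.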

[4] = Bioavailability in rat; format: ADME, organism-based; settings: in vivo; how it was run: as §1

| Compound | IC90 [1] [nM] | Cmax [2] [nM] | Ki [3] [nM] | bioavailability [4] [%] |
| --- | --- | --- | --- | --- |
| CC(C)=CCN1C(=O)N(CC=C(C)C)[C@H](Cc2ccccc2)[C@H](O)[C@@H](O)[C@H]1Cc1ccccc1 | 870 | < 400 | – | – |
| Cc1ccc(CN2C(=O)N(Cc3ccc(C)cc3)[C@H](Cc3ccccc3)[C@H](O)[C@@H](O)[C@H]2Cc2ccccc2)cc1 | 4300 | – | 5.7 | – |
| C=C(C)CN1C(=O)N(CC(=C)C)[C@H](Cc2ccccc2)[C@H](O)[C@@H](O)[C@H]1Cc1ccccc1 | 7600 | – | 7.3 | – |
| O=C1N(Cc2cccc([N+](=O)[O-])c2)[C@H](Cc2ccccc2)[C@H](O)[C@@H](O)[C@@H](Cc2ccccc2)N1Cc1cccc([N+](=O)[O-])c1 | 970 | – | 2.8 | – |
| O=C1N(Cc2ccc(O)cc2)[C@H](Cc2ccccc2)[C@H](O)[C@@H](O)[C@@H](Cc2ccccc2)N1Cc1ccc(O)cc1 | 32 | 390 | 0.12 | 22 |
| O=C1N(Cc2cccnc2)[C@H](Cc2ccccc2)[C@H](O)[C@@H](O)[C@@H](Cc2ccccc2)N1Cc1cccnc1 | 8800 | – | 9.7 | – |
| COc1cccc(CN2C(=O)N(Cc3cccc(OC)c3)[C@H](Cc3ccccc3)[C@H](O)[C@@H](O)[C@H]2Cc2ccccc2)c1 | 1300 | – | 1.6 | – |
| COc1ccc(CN2C(=O)N(Cc3ccc(OC)cc3)[C@H](Cc3ccccc3)[C@H](O)[C@@H](O)[C@H]2Cc2ccccc2)cc1 | 7600 | – | 157 | – |
| CC(C)CCCCCN1C(=O)N(CCCCCC(C)C)[C@H](Cc2ccccc2)[C@H](O)[C@@H](O)[C@H]1Cc1ccccc1 | > 18000 | – | 110 | – |
| O=C1N(Cc2cccc(C(F)(F)F)c2)[C@H](Cc2ccccc2)[C@H](O)[C@@H](O)[C@@H](Cc2ccccc2)N1Cc1cccc(C(F)(F)F)c1 | 7800 | – | – | – |
| O=C1N(CC2CCC2)[C@H](Cc2ccccc2)[C@H](O)[C@@H](O)[C@@H](Cc2ccccc2)N1CC1CCC1 | 1000 | – | 1.3 | – |
| COCCOCCN1C(=O)N(CCOCCOC)[C@H](Cc2ccccc2)[C@H](O)[C@@H](O)[C@H]1Cc1ccccc1 | > 94000 | – | 7700 | – |
| O=C1N(Cc2ccncc2)[C@H](Cc2ccccc2)[C@H](O)[C@@H](O)[C@@H](Cc2ccccc2)N1Cc1ccc2ccccc2c1 | 2700 | – | 6.9 | – |
| CCC(C)CCN1C(=O)N(CCC(C)CC)[C@H](Cc2ccccc2)[C@H](O)[C@@H](O)[C@H]1Cc1ccccc1 (stereo partly drawn) | – | – | 36 | – |
| CCN1C(=O)N(CC)[C@H](Cc2ccccc2)[C@H](O)[C@@H](O)[C@H]1Cc1ccccc1 | > 132000 | – | 100 | – |
| O=C1N(Cc2ccc(Cl)cc2)[C@H](Cc2ccccc2)[C@H](O)[C@@H](O)[C@@H](Cc2ccccc2)N1Cc1ccc(Cl)cc1 | 4500 | – | 5.2 | – |
| C#CCN1C(=O)N(CC#C)[C@H](Cc2ccccc2)[C@H](O)[C@@H](O)[C@H]1Cc1ccccc1 | 42000 | – | 22 | – |
| CCCN1C(=O)N(CCC)[C@H](Cc2ccccc2)[C@H](O)[C@@H](O)[C@H]1Cc1ccccc1 | 54000 | – | 8 | – |
| CCCCCN1C(=O)N(CCCCC)[C@H](Cc2ccccc2)[C@H](O)[C@@H](O)[C@H]1Cc1ccccc1 | 1500 | – | 1.6 | – |
| O=C1N(Cc2ccncc2)[C@H](Cc2ccccc2)[C@H](O)[C@@H](O)[C@@H](Cc2ccccc2)N1Cc1ccncc1 | 98000 | – | 90 | – |
| CC(C)CCN1C(=O)N(CCC(C)C)[C@H](Cc2ccccc2)[C@H](O)[C@@H](O)[C@H]1Cc1ccccc1 | 3200 | – | 12 | – |
| CN1C(=O)N(C)[C@H](Cc2ccccc2)[C@H](O)[C@@H](O)[C@H]1Cc1ccccc1 | > 141000 | – | 5700 | – |
| O=C1N(Cc2ccccc2)[C@H](Cc2ccccc2)[C@H](O)[C@@H](O)[C@@H](Cc2ccccc2)N1Cc1ccc2ccccc2c1 | 7500 | – | 2.3 | – |
| COCCN1C(=O)N(CCOC)[C@H](Cc2ccccc2)[C@H](O)[C@@H](O)[C@H]1Cc1ccccc1 | > 114000 | – | 800 | – |
| O=C1N(Cc2ccccc2F)[C@H](Cc2ccccc2)[C@H](O)[C@@H](O)[C@@H](Cc2ccccc2)N1Cc1ccccc1F | 5500 | – | 34 | – |
| COc1ccccc1CN1C(=O)N(Cc2ccccc2OC)[C@H](Cc2ccccc2)[C@H](O)[C@@H](O)[C@H]1Cc1ccccc1 | 22900 | – | 1870 | – |
| CCCCN1C(=O)N(Cc2ccc3ccccc3c2)[C@H](Cc2ccccc2)[C@H](O)[C@@H](O)[C@H]1Cc1ccccc1 | 750 | – | 0.6 | – |
| O=C1N(Cc2ccc(F)cc2)[C@H](Cc2ccccc2)[C@H](O)[C@@H](O)[C@@H](Cc2ccccc2)N1Cc1ccc2ccccc2c1 | 1100 | – | 3.6 | – |
| CCCCCCN1C(=O)N(CCCCCC)[C@H](Cc2ccccc2)[C@H](O)[C@@H](O)[C@H]1Cc1ccccc1 | > 102000 | – | 4.6 | – |
